We go through twelve molecules from ChEMBL document CHEMBL1124161, “4-Hydroxy-3-quinolinecarboxamides with antiarthritic and analgesic activities” (J Med Chem, 1988).

Molecules are shown by their SMILES. The source made the active and inactive calls. The calls are words filed in the database; no cut-off is given here. Some results are limits rather than exact numbers.

The test system of assay [1] is Rattus norvegicus. Description: Antiarthritis activity against adjuvant-induced arthritis in rats at 25 mg/kg; IA=Inactive. On the set-up: dose 25 mg/kg. It counts as functional, organism-based.
For assay [2], the system named is Mus musculus. Description: Analgesic activity against acetic acid induced writhing test in mouse after peroral administration at 100 mg/kg; IA=Inactive.
In assay [3] the test system is Mus musculus. Description: Analgesic activity against acetic acid induced writhing test in mouse administered po at 100 mg/kg; IA=Inactive. Type of assay: functional, organism-based. On the set-up: dose 100 mg/kg. The procedure, abridged: (§1)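 Female mice (20–22 g), groups of 10, fasted 7 h; drug given orally 30 min before intraperitoneal injection of 0.2 mL 1% aqueous acetic acid. Stretching/writhing movements counted from minute 5 to 20 after irritant.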

Assay [4] concerns Rattus norvegicus. Description: Anti-arthritis activity against adjuvant-induced arthritis in rats after peroral administration. Type of assay: functional. Put shortly: (§2)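 Groups of five male Lewis rats, 40–50 days old, given intraplantar injection in right hind paw of 0.6 mg Mycobacterium butyricum in 0.1 mL Bayol 55. Drug given in food from adjuvant day to day 17. Injected and noninjected hind paw volumes measured day 17 against normal controls. ED50 by least-squares curve fitting or Litchfield–Wilcoxon probit.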

Assay [5] deals with Rattus norvegicus. Description: Antiarthritis activity against adjuvant-induced arthritis in rats administered po at 10 mg/kg; IA=Inactive. Type of assay: functional, organism-based. Set-up: dose 10 mg/kg.
The subject of assay [6] is Rattus norvegicus. In words: Antiinflammatory activity against carrageenan-induced foot edema after peroral administration in rat. Type of assay: functional. Particulars: po. The procedure, abridged: (§3)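 Groups of eight male Sprague-Dawley rats (150–180 g) dosed orally at the time of subplantar injection of 0.5 mg carrageenin. Paw volume difference measured before and 5 h after injection. Expressed as ED40, estimated graphically or by Litchfield–Wilcoxon probit analysis.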
(Carrageenan injected into the paw causes an acute inflammation.)

Assay [7] concerns Mus musculus. In words: Analgesic activity against acetic acid induced writhing test in mouse after peroral administration. It counts as functional. A general note: Writhing tests count abdominal constrictions after an irritant is injected.
Assay [8] relates to Rattus norvegicus. Description: Antiinflammatory activity against carrageenan-induced foot edema in rat after oral administration of 20 mg/kg; IA=Inactive. Type of assay: functional, organism-based. Set-up: dose 20 mg/kg.
The test system of assay [9] is Mus musculus. In words: Analgesic activity against acetic acid induced writhing test in mouse administered po at 50 mg/kg; IA=Inactive. It counts as functional, organism-based. Set-up: dose 50 mg/kg. Put shortly:
as §1

In assay [10] the test system is Rattus norvegicus. In words: Ulcerogenic effect after oral administration (gastric ulcer). It counts as functional. The procedure, abridged: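 Groups of eight female rats (120–150 g), fasted 24 h, dosed orally; killed 7 h later and stomachs scored. Ulceration index = (mean ulcer degree × rats with ulcers / number of rats) × 100, ulcers being scores above 0.5. ED100 (index 100, max 300) read graphically.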

Assay [11] has as its system Rattus norvegicus. In words: Ulcerogenic effect after oral administration (intestinal ulcer). Type of assay: functional. Put shortly: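 Nonfasted male rats (150–180 g) killed 24 h after oral dosing, and intestinal ulcers scored. Ulceration index = (mean degree × rats with ulcers / rats) × 100. ED100 (index 100) determined graphically.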
In assay [12] the test system is Rattus norvegicus. Description: Antiinflammatory activity against carrageenan-induced foot edema in rat after peroral administration. The note with it: po. It counts as functional. Put shortly: as §3
The target of assay [13] is T1, Polyunsaturated fatty acid 5-lipoxygenase (Rattus norvegicus, UniProt P12527).
T1 sequence (P12527 whole entry): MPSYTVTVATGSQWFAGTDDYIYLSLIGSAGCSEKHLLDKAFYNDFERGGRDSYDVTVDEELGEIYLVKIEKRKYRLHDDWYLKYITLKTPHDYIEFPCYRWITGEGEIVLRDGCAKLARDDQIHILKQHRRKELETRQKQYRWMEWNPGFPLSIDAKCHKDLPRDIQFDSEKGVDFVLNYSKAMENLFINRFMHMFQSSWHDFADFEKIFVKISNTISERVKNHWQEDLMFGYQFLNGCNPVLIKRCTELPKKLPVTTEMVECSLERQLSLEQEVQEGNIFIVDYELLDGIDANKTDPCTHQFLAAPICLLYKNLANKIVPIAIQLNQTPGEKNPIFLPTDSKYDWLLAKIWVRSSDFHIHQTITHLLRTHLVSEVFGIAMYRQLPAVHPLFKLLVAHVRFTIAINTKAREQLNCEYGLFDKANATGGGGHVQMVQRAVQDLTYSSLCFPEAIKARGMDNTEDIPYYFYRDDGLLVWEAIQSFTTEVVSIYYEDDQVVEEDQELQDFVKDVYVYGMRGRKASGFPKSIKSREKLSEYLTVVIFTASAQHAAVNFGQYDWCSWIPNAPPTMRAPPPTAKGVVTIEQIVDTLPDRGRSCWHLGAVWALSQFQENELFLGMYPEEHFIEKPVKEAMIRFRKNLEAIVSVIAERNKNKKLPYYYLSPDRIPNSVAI
In words: Inhibition of 5-lipoxygenase from rat peritoneal neutrophils in vitro.

The subject of assay [14] is Mus musculus. Description: Analgesic activity against acetic acid induced writhing test in mouse after peroral administration, treatment 6 hr before testing. Type of assay: functional. Particulars: po. Put shortly:
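Groups of 10 female mice (20–22 g), fasted 7 h, dosed orally 6 h before ip injection of 0.2 mL 1% aqueous acetic acid. Stretching and writhing movements counted from minute 5 to 20 after irritant. ED50 evaluated graphically or by computerized least-squares curve fitting.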

Assay [15] is filed under the species Rattus norvegicus. In words: Antiarthritis activity against adjuvant-induced arthritis in rats. It counts as functional. Put shortly:
as §2

The next assay addresses T2, Cyclooxygenase (Bos taurus, UniProt O62664+O62698).
T2 sequence (O62664 whole entry): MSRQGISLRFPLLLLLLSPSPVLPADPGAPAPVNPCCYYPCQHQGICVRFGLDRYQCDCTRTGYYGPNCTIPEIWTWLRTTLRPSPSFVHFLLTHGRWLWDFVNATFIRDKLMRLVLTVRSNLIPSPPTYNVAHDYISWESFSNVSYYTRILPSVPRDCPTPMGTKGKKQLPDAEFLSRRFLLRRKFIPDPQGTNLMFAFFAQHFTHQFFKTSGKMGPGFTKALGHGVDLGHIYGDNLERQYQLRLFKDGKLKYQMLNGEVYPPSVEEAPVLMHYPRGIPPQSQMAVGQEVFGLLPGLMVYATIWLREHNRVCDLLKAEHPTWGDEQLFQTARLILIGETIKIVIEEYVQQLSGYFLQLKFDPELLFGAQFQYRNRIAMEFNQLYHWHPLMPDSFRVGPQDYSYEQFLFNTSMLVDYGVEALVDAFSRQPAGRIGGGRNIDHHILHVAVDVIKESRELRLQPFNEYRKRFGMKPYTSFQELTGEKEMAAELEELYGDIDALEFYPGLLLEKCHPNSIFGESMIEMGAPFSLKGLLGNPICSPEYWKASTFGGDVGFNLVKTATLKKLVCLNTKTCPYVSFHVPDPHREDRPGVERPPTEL
T2 sequence (O62698 whole entry): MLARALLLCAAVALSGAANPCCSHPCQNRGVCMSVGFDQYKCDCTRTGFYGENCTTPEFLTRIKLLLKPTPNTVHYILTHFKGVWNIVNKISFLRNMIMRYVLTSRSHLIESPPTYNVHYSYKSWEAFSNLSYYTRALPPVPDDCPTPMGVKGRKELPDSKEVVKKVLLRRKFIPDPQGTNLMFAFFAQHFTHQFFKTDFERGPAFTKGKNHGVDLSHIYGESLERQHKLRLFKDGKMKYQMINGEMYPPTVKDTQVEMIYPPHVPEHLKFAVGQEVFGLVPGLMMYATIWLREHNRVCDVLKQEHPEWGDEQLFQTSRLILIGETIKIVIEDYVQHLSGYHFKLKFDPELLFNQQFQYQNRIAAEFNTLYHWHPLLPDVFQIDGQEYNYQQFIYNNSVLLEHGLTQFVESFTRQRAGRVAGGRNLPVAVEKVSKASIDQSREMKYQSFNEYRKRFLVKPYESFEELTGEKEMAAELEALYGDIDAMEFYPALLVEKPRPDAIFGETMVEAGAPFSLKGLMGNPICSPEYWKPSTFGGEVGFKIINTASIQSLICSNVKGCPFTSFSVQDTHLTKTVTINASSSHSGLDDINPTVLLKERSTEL
In words: Inhibition of bovine Prostaglandin G/H synthase in seminal vesicle microsomes in vitro.

For assay [16], the system named is Mus musculus. In words: Analgesic activity against acetic acid induced writhing test in mouse after peroral administration at 100 mg/kg; IA=Inactive. Set-up: dose 100 mg/kg. Type of assay: functional, organism-based. Put shortly: as §1
The mark [17] stands for this setting: Rattus norvegicus, po, read-out: ED50.
The mark [18] stands for this setting: Mus musculus, po, read-out: ED50.

Broadly, the ED50 is the dose that gives a 50% effect, or the effect in half of the subjects. Turning to `O=C(Nc1nccs1)c1c(CO)nc2c(C(F)(F)F)cccc2c1O`, the ED50 result in the assay with Rattus norvegicus [1] and in the assay on Mus musculus [2] was “inactive” each time.

Consider `CCC(=O)OC(c1nc2c(C(F)(F)F)cccc2c(O)c1C(=O)Nc1ccccn1)C(C)C` (centres undefined), for which, in the assay on Mus musculus [3], the ED50 entry was “inactive”. Further, the median effective dose (ED50) in the assay on Rattus norvegicus [4] (setting [17]) was 5 mg/kg.

For `O=C(Nc1nccs1)c1c(C(O)C2CCCCC2)nc2c(C(F)(F)F)cccc2c1O` (centres undefined), the ED50 entry in the assay on Mus musculus [3] and with Rattus norvegicus [5] was “inactive” throughout. In addition, the ED40 in the assay with Rattus norvegicus [6] is > 100 mg/kg.

For the molecule `O=C(Nc1nccs1)c1c(Cc2ccccc2)nc2c(C(F)(F)F)cccc2c1O`, the 50% effective dose (ED50) with Mus musculus [7] (setting [18]) is 40 mg/kg. Moreover, the ED50 entry in the assay on Rattus norvegicus [8] is “inactive”.

As for `Cc1cnc(NC(=O)c2cnc3c(C(F)(F)F)cccc3c2O)s1`, the ED50 result in the assay on Mus musculus [9] was “inactive”.

The IC50 is the midpoint of a concentration-inhibition curve. Low values mean inhibition by little substance, high ones a need for much substance. Regarding `CN1C(C(=O)Nc2ccccn2)=C(O)c2ccccc2S1(=O)=O` [PIROXICAM], the ED50 was determined as 3.3 mg/kg with Mus musculus [7] (setting [18]) and 0.8 mg/kg in the assay with Rattus norvegicus [4] (setting [17]). Moreover, the ED100 in the assay with Rattus norvegicus [10] worked out at 9 mg/kg; in the assay on Rattus norvegicus [11] it was 20 mg/kg. For the same molecule, the ED40 in the assay with Rattus norvegicus [12] amounted to 8 mg/kg. For the same molecule, the IC50 in assay [13] is > 100 µM.

Consider `CCC(=O)OC(CC)c1nc2c(C(F)(F)F)cccc2c(O)c1C(=O)Nc1nccs1` (stereo in doubt; 102), for which the 50% effective dose (ED50) was determined as 50 mg/kg in the assay on Mus musculus [7], 4.6 mg/kg in the assay on Mus musculus [14], 0.7 mg/kg in the assay listed under Rattus norvegicus [15] and 0.7 mg/kg in the assay with Rattus norvegicus [4]. The ED100 was >300 mg/kg in the assay on Rattus norvegicus [10] and >250 mg/kg with Rattus norvegicus [11]. This molecule returned an ED40 with Rattus norvegicus [12] of 4 mg/kg. The half-inhibitory concentration (IC50) in assay [13] is 3 µM; at Cyclooxygenase, 2.1 µM.

Regarding `CC(=O)OC(c1nc2c(C(F)(F)F)cccc2c(O)c1C(=O)Nc1ccccn1)C(C)C` (centres undefined), the ED50 result with Mus musculus [16] is “inactive”. The 50% effective dose (ED50) in the assay with Rattus norvegicus [4] (setting [17]) is ≥ 5 mg/kg.

As to `Cc1cc(NC(=O)c2cnc3c(C(F)(F)F)cccc3c2O)no1`, the ED50 result with Mus musculus [9] was “inactive”.

As to `CCCCCCCCCCCC(=O)OC(CC)c1nc2c(C(F)(F)F)cccc2c(O)c1C(=O)Nc1nccs1` (centres undefined), the ED50 result in the assay on Mus musculus [16] was “inactive”. Further, the ED50 in the assay on Rattus norvegicus [4] (setting [17]) is > 5 mg/kg.

For `CCC(O)c1nc2c(C(F)(F)F)cccc2c(O)c1C(=O)Nc1nccs1` (stereo in doubt; 89), the ED50 in the assay on Mus musculus [7] is 3 mg/kg; in the assay listed under Rattus norvegicus [15] it was 2 mg/kg; in the assay with Rattus norvegicus [4], 1.6 mg/kg. For the same molecule, the ED100 in the assay with Rattus norvegicus [10] came out at 12 mg/kg. The ED40 in the assay on Rattus norvegicus [12] worked out at 5 mg/kg. For the same molecule, the half-inhibitory concentration (IC50) in [13] is 1.1 µM; on Cyclooxygenase, 0.2 µM.

In the case of `O=C(Nc1nccs1)c1c(-c2ccccc2)nc2c(C(F)(F)F)cccc2c1O`, the ED50 in the assay with Mus musculus [7] (setting [18]) is 50 mg/kg. For the same molecule, in the assay with Rattus norvegicus [8], the ED50 result is “inactive”.
